Measured values as given in ChEMBL document CHEMBL3867451, “Phenolic Metabolites of Dalea ornata Affect Both Survival and Motility of the Human Pathogenic Hookworm Ancylostoma ceylanicum” (J Nat Prod, 2016).

Key:
Ancylostoma ceylanicum [1] = test: Anthelmintic activity against Ancylostoma ceylanicum isolated from infected Syrian hamster feces assessed as survival rate at 25 ug/ml measured on day 1 relative to control; assay type: functional; conditions: 24 h
Ancylostoma ceylanicum [2] = test: Anthelmintic activity against Ancylostoma ceylanicum isolated from infected Syrian hamster feces assessed as survival rate at 25 ug/ml measured on day 2 relative to control; assay type: functional; conditions: 48 h
Ancylostoma ceylanicum [3] = test: Anthelmintic activity against Ancylostoma ceylanicum isolated from infected Syrian hamster feces assessed as survival rate at 25 ug/ml measured on day 3 relative to control; assay type: functional; conditions: 72 h
Ancylostoma ceylanicum [4] = test: Anthelmintic activity against Ancylostoma ceylanicum isolated from infected Syrian hamster feces assessed as survival rate at 25 ug/ml measured on day 4 relative to control; assay type: functional; conditions: 96 h
Ancylostoma ceylanicum [5] = test: Anthelmintic activity against Ancylostoma ceylanicum isolated from infected Syrian hamster feces assessed as survival rate at 25 ug/ml measured on day 5 (reference value: >95%); assay type: functional; conditions: 120 h
[6] = Effect on Syrian hamster splenocytes proliferation assessed as stimulation index by BrdU-incorporation based colorimetric analysis; assay type: ADME, cell-based, Mesocricetus auratus; conditions: splenocyte
Method in brief: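 Hamster spleens dissociated through strainers, red cells lysed, cells washed in RPMI. Plated in triplicate at 10⁵ cells per well with several doses of compound. 1% DMSO served as negative control, concanavalin A as positive control. Proliferation read by colorimetric BrdU incorporation. Index is mean OD450 of compound wells divided by mean OD450 of medium plus 1% DMSO wells, with 1 meaning no effect.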

Ancylostoma ceylanicum [7] = test: Anthelmintic activity against Ancylostoma ceylanicum isolated from infected Syrian hamster feces assessed as motility at 25 ug/ml measured on day 5; assay type: functional
Method in brief: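 Adult worms from hamster intestine washed in RPMI with fungizone (25 μg/mL) and 20× pen/strep, held overnight at 37 °C, 5% CO2 in that medium plus 50% FBS. Compound added from DMSO stock to 1% DMSO final; 1% DMSO negative control. Motility scored on a 0–3 scale, worms stimulated by microscope light and heat and gentle manipulation.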

[8] = Toxicity in po dosed rat; assay type: organism-based; conditions: in vivo
Ancylostoma ceylanicum [9] = test: Anthelmintic activity against Ancylostoma ceylanicum isolated from infected Syrian hamster feces assessed as mortality at 10 ug/ml measured on day 3 relative to control; assay type: functional; conditions: 72 h

Question: Which survival at 25 µg/mL (Ancylostoma ceylanicum [1]) does the source give for `C=CC(C)(C)c1cc([C@@H]2CC(=O)c3c(O)cc(O)c(CC=C(C)C)c3O2)c(O)cc1O` here?
Answer: 100%

Question: And the survival at 25 µg/mL (Ancylostoma ceylanicum [2])?
Answer: 100%

Question: And the survival at 25 µg/mL (Ancylostoma ceylanicum [3])?
Answer: 100%

Question: And the survival at 25 µg/mL (Ancylostoma ceylanicum [4])?
Answer: 100%

Question: What about the survival at 25 µg/mL (Ancylostoma ceylanicum [5]) of the same molecule?
Answer: 100%

Question: And the Ratio [6]?
Answer: 0.8 to 1

Question: Which results are given for `Oc1ccc2c(c1)OC[C@@H]1c3cc4c(cc3O[C@H]21)OCO4` [(+)-MAACKIAIN]?
Answer: Activity (Ancylostoma ceylanicum [7]): 80%; survival at 25 µg/mL (Ancylostoma ceylanicum [1]): 100%; survival at 25 µg/mL (Ancylostoma ceylanicum [2]): 93%; survival at 25 µg/mL (Ancylostoma ceylanicum [3]): 83%; survival at 25 µg/mL (Ancylostoma ceylanicum [4]): 80%; survival at 25 µg/mL (Ancylostoma ceylanicum [5]): 73%; Ratio [6]: 1

Question: For `COc1cc2c(cc1OC)[C@@H]1C(=O)c3ccc4c(c3O[C@@H]1CO2)C=CC(C)(C)O4` [DEGUELIN], which survival at 25 µg/mL (Ancylostoma ceylanicum [1]) is on record?
Answer: 100%

Question: What about the survival at 25 µg/mL (Ancylostoma ceylanicum [2]) of the same molecule?
Answer: 50%

Question: And the survival at 25 µg/mL (Ancylostoma ceylanicum [3])?
Answer: 40%

Question: And the survival at 25 µg/mL (Ancylostoma ceylanicum [4])?
Answer: 0%

Question: And the survival at 25 µg/mL (Ancylostoma ceylanicum [5])?
Answer: 0%

Question: What about the Ratio [6] of the same molecule?
Answer: 0.8 to 1

Question: For `C=C(C)[C@H]1Cc2c(ccc3c2O[C@@H]2COc4cc(OC)c(OC)cc4[C@@H]2C3=O)O1` [ROTENONE], which LD50 [8] is on record?
Answer: 132 to 1500 mg/kg

Question: Which results are given for `CC(C)=CCc1c(O)cc(O)c2c1O[C@H](c1ccc(O)cc1O)CC2=O` [LEACHIANONE G]?
Answer: survival at 25 µg/mL (Ancylostoma ceylanicum [1]): 100%; survival at 25 µg/mL (Ancylostoma ceylanicum [2]): 97%; survival at 25 µg/mL (Ancylostoma ceylanicum [3]): 93%; survival at 25 µg/mL (Ancylostoma ceylanicum [4]): 93%; survival at 25 µg/mL (Ancylostoma ceylanicum [5]): 87%; Ratio [6]: 0.8 to 1

Question: With `CC(C)=CCC/C(C)=C/Cc1c(O)ccc2c1O[C@H](c1ccc(O)cc1O)CC2=O` as the molecule, how does the survival at 25 µg/mL (Ancylostoma ceylanicum [1]) read?
Answer: 100%

Question: What about the survival at 25 µg/mL (Ancylostoma ceylanicum [2]) of the same molecule?
Answer: 100%

Question: What about the survival at 25 µg/mL (Ancylostoma ceylanicum [3]) of the same molecule?
Answer: 100%

Question: And the survival at 25 µg/mL (Ancylostoma ceylanicum [4])?
Answer: 100%

Question: What about the survival at 25 µg/mL (Ancylostoma ceylanicum [5]) of the same molecule?
Answer: 93%

Question: And the Ratio [6]?
Answer: 0.8 to 1

Question: Which survival at 25 µg/mL (Ancylostoma ceylanicum [1]) does the source give for `C=CC(C)(C)c1cc([C@@H]2CC(=O)c3ccc(O)c(CC=C(C)C)c3O2)c(O)cc1O` here?
Answer: 100%

Question: And the survival at 25 µg/mL (Ancylostoma ceylanicum [2])?
Answer: 100%

Question: What about the survival at 25 µg/mL (Ancylostoma ceylanicum [3]) of the same molecule?
Answer: 100%

Question: What about the survival at 25 µg/mL (Ancylostoma ceylanicum [4]) of the same molecule?
Answer: 97%

Question: And the survival at 25 µg/mL (Ancylostoma ceylanicum [5])?
Answer: 90%

Question: What about the Ratio [6] of the same molecule?
Answer: 0.8 to 1

Question: For `COc1ccc2c(c1)O[C@@H]1c3ccc(O)cc3OC[C@H]21`, which survival at 25 µg/mL (Ancylostoma ceylanicum [1]) is on record?
Answer: 100%

Question: What about the survival at 25 µg/mL (Ancylostoma ceylanicum [2]) of the same molecule?
Answer: 100%

Question: And the survival at 25 µg/mL (Ancylostoma ceylanicum [3])?
Answer: 100%

Question: And the survival at 25 µg/mL (Ancylostoma ceylanicum [4])?
Answer: 100%

Question: And the survival at 25 µg/mL (Ancylostoma ceylanicum [5])?
Answer: 100%

Question: What about the Ratio [6] of the same molecule?
Answer: 0.8 to 1

Question: What does the source list for `CC(C)=CCc1c(O)ccc2c1O[C@H](c1ccc(O)cc1O)CC2=O`?
Answer: survival at 25 µg/mL (Ancylostoma ceylanicum [1]): 100%; survival at 25 µg/mL (Ancylostoma ceylanicum [2]): 100%; survival at 25 µg/mL (Ancylostoma ceylanicum [3]): 90%; survival at 25 µg/mL (Ancylostoma ceylanicum [4]): 80%; survival at 25 µg/mL (Ancylostoma ceylanicum [5]): 80%; Ratio [6]: 0.8 to 1

Question: Which survival at 25 µg/mL (Ancylostoma ceylanicum [1]) does the source give for `CC(C)=CCc1c(O)c(O)cc2c1O[C@H](c1ccc(O)cc1)CC2=O` here?
Answer: 100%

Question: And the survival at 25 µg/mL (Ancylostoma ceylanicum [2])?
Answer: 97%

Question: What about the survival at 25 µg/mL (Ancylostoma ceylanicum [3]) of the same molecule?
Answer: 90%

Question: What about the survival at 25 µg/mL (Ancylostoma ceylanicum [4]) of the same molecule?
Answer: 83%

Question: What about the survival at 25 µg/mL (Ancylostoma ceylanicum [5]) of the same molecule?
Answer: 83%

Question: What about the Ratio [6] of the same molecule?
Answer: 0.8

Question: What does the source list for `COc1cc2c(cc1OC)[C@]1(O)C(=O)c3ccc4c(c3O[C@@H]1CO2)C=CC(C)(C)O4` [TEPHROSIN]?
Answer: mortality at 10 µg/mL (Ancylostoma ceylanicum [9]): 100%; survival at 25 µg/mL (Ancylostoma ceylanicum [1]): 77%; survival at 25 µg/mL (Ancylostoma ceylanicum [2]): 3%; survival at 25 µg/mL (Ancylostoma ceylanicum [3]): 0%; survival at 25 µg/mL (Ancylostoma ceylanicum [4]): 0%; survival at 25 µg/mL (Ancylostoma ceylanicum [5]): 0%; Ratio [6]: 0.8 to 1
